# Measurements as given in PubChem BioAssay.
# Activity calls are given as the source filed them.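 Rule for the calls, unless noted: active = NADPH fluorescence slope more negative than the mean of all samples by about 3 SD, 99.7% confidence; inactive = the rest.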
# What was measured:
# [1] = inhibitors of TNFa-induced NFkB p65 translocation, primary screen, imaging, HUVEC, MLSMR starter and 10KST1 sets (AID 438;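 active = inhibition above 20% together with a positive visual image hit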;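 note: compound added about 3h40 before a 20 min TNFalpha stimulation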;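 for inhibition: signal is the nuclear over cytoplasmic p65 intensity ratio per well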); settings: HUVEC TNFa-induced p65 nuclear translocation; cell count: measured here: nuclei count (cytotoxicity indicator), at 2.08 µM; inhibition: at 2 µM, stronger effect = higher value, 0% TNFa-plus-vehicle, 100% no-TNFa wells
# [2] = reduction of polyQ htt aggregates in cells – imaging, exon1htt(103Q)mCFP cells, high-content imaging, primary screen (AID 483;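 active = visual image review flags a hit and inhibition of aggregation exceeds 20%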;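 note: compound exposure lasted 3 days before fixation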;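 for nuclei count: percent of the per-plate median nuclei count of sample wells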); settings: exon1htt(103Q)mCFP cell line, aggregate imaging, at 2 µM; inhibition of aggregation: stronger effect = higher value; nuclei count: measured here: cell count, toxicity
# [3] = endothelial E-selectin expression blockers – imaging, HUVEC, immunofluorescence, MLSMR starter and 10KST1 sets, primary screen (AID 487;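 active = visually confirmed hit in the image check and inhibition above 20%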;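 for inhibition: signal is fraction of cell area covered by stained E-selectin grains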;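 for nuclei count: 100% = median nuclei count of all wells on the same plate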); settings: HUVEC TNFalpha-induced E-selectin immunofluorescence imaging, at 2 µM; inhibition: stronger effect = higher value; nuclei count: measured here: cell number, toxicity
# [4] = biological target: Voltage-gated potassium channel subunit beta-2 (Rattus norvegicus) (UniProt P62483); test: inhibitors of rat Kvbeta2 reductase activity – biochemical, NADPH fluorescence, primary screen (AID 622;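 active = fluorescence slope higher than the sample average by over 3 SD, cut at about -0.22 in these data, passing the limit was not always enough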;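 note: slope of raw intensity against log time taken from 70 to 1610 s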); settings: recombinant KvBeta, 4-cyanobenzaldehyde reduction, at 10 µM, stronger effect = higher value
# [5] = biological target: Voltage-gated potassium channel subunit beta-2 (Rattus norvegicus) (UniProt P62483); test: enhancers of rat Kvbeta2 NADPH turnover – biochemical, NADPH fluorescence, primary screen (AID 623); settings: Recombinant KvBeta, NADPH fluorescence decrease slope, 10 min; at 10 µM; stronger effect = lower value;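 note: fluorescence intensity change per second fitted from 20 to 320 s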
# [6] = biological target: Alpha-2C adrenergic receptor (Homo sapiens) (UniProt P18825); test: compounds altering alpha2C-coupled GIRK flux – cell-based, HEK293 alpha2C/GIRK1/2, thallium flux, primary screen (AID 624;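 active = fluorescence slope after compound addition differing from the mean of all screened samples at 99.7% confidence, in either direction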;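 note: slope of fluorescence ratio to pre-addition baseline per second over 15 to 24 s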); settings: thallium flux BTC fluorescence, at 10 µM, actives lie on both sides
# [7] = blockers of RIG-like receptor reporter activation – cell-based, Sendai virus stimulus, luciferase, 10K MLSCN set, TLR/RLR signaling modifier project, primary screen (AID 602276;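 active = inhibition at or above 50% at 10 µM; inactive = inhibition below 50%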;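 note: firefly luciferase from ISG56 promoter only with Renilla not read in this screen; 0% = Sendai virus plus DMSO and 100% = medium plus DMSO without virus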); settings: HEK293 RL24 IRF3 luciferase reporter, at 10 µM, stronger effect = higher value
# [8] = TLR3 IRF3 reporter activation blockers – cell-based, poly I:C stimulus, luciferase, 10K MLSCN set, primary screen (AID 602277;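 active = inhibition of the reporter signal at or above 50%; inactive = inhibition below 50%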); settings: HEK293-TLR3 RL24 IRF3 luciferase reporter, at 10 µM, stronger effect = higher value
# [9] = inhibitors of larval lipid processing in zebrafish, primary screen, whole organism, PED6 fluorescence, gall bladder and intestine (AID 686;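 active = a full or partial loss of lipid-probe fluorescence in the fish gall bladder, intestine or both, judged by eye; inactive = no fluorescence loss, or compound toxic to the fish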;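 note: larvae 5 to 7 days old with five fish per well; signal comes from phospholipase A2 cleavage of quenched PED6 carried via bile; overnight exposure to compound and PED6 before scoring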); settings: Zebrafish larvae PED6 lipid processing, fluorescence scoring; screened at 20 µM (by protocol)
# Summary of the method: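 Test system – live zebrafish larvae aged 5-7 days, whole organism · Buffer or medium – E3 fish medium · Reagent – quenched phospholipase substrate PED6, 100 nM final, ingested by larvae · Doses – 20 µM single dose · Incubation – overnight compound and PED6 incubation · Technique – visual fluorescence microscopy scoring of gall bladder, gut · Read-out basis – visual per-well fluorescence inhibition score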
# Chain of Voltage-gated potassium channel subunit beta-2 (Rattus norvegicus) (P62483 whole entry, looked up): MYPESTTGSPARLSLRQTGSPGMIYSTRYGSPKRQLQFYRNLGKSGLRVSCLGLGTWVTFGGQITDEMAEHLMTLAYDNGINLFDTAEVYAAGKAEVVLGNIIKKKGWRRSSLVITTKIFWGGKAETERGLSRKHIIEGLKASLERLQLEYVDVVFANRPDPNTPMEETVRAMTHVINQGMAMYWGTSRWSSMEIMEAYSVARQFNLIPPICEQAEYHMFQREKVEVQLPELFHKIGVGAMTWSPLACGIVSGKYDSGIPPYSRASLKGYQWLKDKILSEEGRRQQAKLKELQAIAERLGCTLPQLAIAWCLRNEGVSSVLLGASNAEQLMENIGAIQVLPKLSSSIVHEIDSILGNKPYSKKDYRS
# Chain of Alpha-2C adrenergic receptor (Homo sapiens) (P18825 whole entry, looked up): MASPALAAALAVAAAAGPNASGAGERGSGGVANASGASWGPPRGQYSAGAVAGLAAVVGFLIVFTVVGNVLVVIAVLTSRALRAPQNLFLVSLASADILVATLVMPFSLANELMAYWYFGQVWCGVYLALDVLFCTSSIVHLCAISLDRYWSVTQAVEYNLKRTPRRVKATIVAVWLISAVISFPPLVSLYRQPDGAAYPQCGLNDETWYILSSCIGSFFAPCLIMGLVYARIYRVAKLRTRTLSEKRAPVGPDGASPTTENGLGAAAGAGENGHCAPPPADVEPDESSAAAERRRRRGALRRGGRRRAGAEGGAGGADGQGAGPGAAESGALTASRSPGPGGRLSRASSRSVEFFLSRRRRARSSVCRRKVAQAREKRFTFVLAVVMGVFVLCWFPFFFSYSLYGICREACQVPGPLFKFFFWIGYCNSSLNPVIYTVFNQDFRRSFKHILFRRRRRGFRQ
Compound,cell count [1],inhibition [1],inhibition of aggregation [2],nuclei count [2] [%],inhibition [3],nuclei count [3] [%],fluorescence slope [4],NADPH fluorescence slope [5],slope [6],inhibition [7],inhibition [8],outcome [9]
COc1ccc(NC(=O)c2ccco2)cc1NC(=O)c1cccs1,400,3.8% (inactive),4.3% (inactive),95.9,13.8% (inactive),92.8,-0.421 (inactive),2.6e-05 (inactive),0.00585 (inactive),-10.6% (inactive),-14.2% (inactive),–
CCc1cccc(NC(=O)Cn2cc3c(n2)CCCC3)c1,759,-2.8% (inactive),7.5% (inactive),101,-27.9% (inactive),113,-0.506 (inactive),-2.1e-05 (inactive),0.0103 (active),13.7% (inactive),26.6% (inactive),–
O=C(NCc1ccco1)c1c2c(nc3ccccc13)CCC2,301,-1.7% (inactive),11.3% (inactive),87.3,-7.8% (inactive),83.7,-0.494 (inactive),-5.2e-05 (inactive),0.00639 (inactive),5.99% (inactive),7.89% (inactive),–
CC1CCc2nn(CC(=O)NCc3ccc(F)cc3)cc2C1 (centres undefined),919,1.2% (inactive),-5.6% (inactive),112,-72.4% (inactive),119,-0.628 (inactive),-3.4e-06 (inactive),0.00689 (inactive),-0.348% (inactive),20.2% (inactive),–
CCOc1ccc(NC2c3ccccc3C(=O)N2Cc2ccco2)cc1 (centres undefined),695,-6.7% (inactive),6.4% (inactive),47.6,-23.8% (inactive),91.8,-0.6 (inactive),1.5e-05 (inactive),0.00369 (inactive),-13.3% (inactive),-22.8% (inactive),–
COC(=O)C1=C(C)NC(C)=C(C(=O)OC)C1C(=O)OC1CCCCC1=O (centres undefined),487,8.7% (inactive),32.7% (inactive),87.8,61.1% (active),80.2,-0.425 (inactive),-3.3e-06 (inactive),0.00528 (inactive),1.65% (inactive),27.7% (inactive),–
CCn1c(SCC(=O)c2ccc(Cl)cc2)nnc1-c1ccoc1C,352,0.2% (inactive),-24% (inactive),110,-69.1% (inactive),108,-0.503 (inactive),-6.2e-05 (inactive),0.00727 (inactive),3.62% (inactive),5.26% (inactive),–
COc1cc(C2C(C#N)=C(C)NC3=C2C(=O)CC(C)(C)C3)ccc1O (centres undefined),422,-1.9% (inactive),1% (inactive),103,-15.6% (inactive),103,-0.453 (inactive),-2e-05 (inactive),0.00555 (inactive),8.2% (inactive),16.9% (inactive),–
CN1CCN(c2nc3c(c(=O)[nH]c(=O)n3C)n2CCSc2nc3ccccc3s2)CC1,503,-0.3% (inactive),25.5% (inactive),106,30.5% (inactive),100,-0.578 (inactive),-3e-05 (inactive),0.00601 (inactive),12.4% (inactive),33.3% (inactive),–
O=C(Cc1nc2ccccc2s1)c1ccc(O)cc1O,322,1.1% (inactive),-15.5% (inactive),88.3,-98.2% (inactive),124,-0.391 (inactive),-0.000109 (inactive),0.00457 (inactive),-33.1% (inactive),-88.7% (inactive),inactive
Cc1cc(C(=O)COc2cccc3cccnc23)c(C)n1C,703,1.8% (inactive),-22.3% (inactive),107,-154% (inactive),117,-0.327 (inactive),-1.7e-05 (inactive),0.00438 (inactive),-44.6% (inactive),-68% (inactive),inactive
Cn1c(C(=O)OC(C(=O)NC2CCCC2)c2cccnc2)cc2sccc21 (centres undefined),495,4% (inactive),9.5% (inactive),100,-76.7% (inactive),102,-0.437 (inactive),-5.4e-05 (inactive),0.00446 (inactive),18.1% (inactive),15.4% (inactive),active; weak signal in gallbladder and intestine
O=C(CS(=O)(=O)c1cn(Cc2ccc(Cl)cc2)c2ccccc12)N1CCOCC1,531,4.3% (inactive),37.8% (inactive),91.1,-8.5% (inactive),110,-0.504 (inactive),7.7e-07 (inactive),0.00671 (inactive),5.23% (inactive),17.5% (inactive),–
Cc1cc(-c2ccccc2)nc(SCc2ccc(C(=O)O)o2)n1,398,-1.3% (inactive),0.6% (inactive),86.2,-106% (inactive),105,-0.373 (inactive),-6.9e-05 (inactive),0.00508 (inactive),7.19% (inactive),8.59% (inactive),inactive
N#CC1=C(N)N2C(=C(C#N)C13CCCCC3)SC1CCCCC12O (centres undefined),322,11.4% (inactive),3.6% (inactive),91.5,-4.6% (inactive),116,-0.405 (inactive),1.2e-05 (inactive),0.00499 (inactive),19% (inactive),24.3% (inactive),inactive
O=C(C1CCCO1)N1CCN(C(c2ccccc2)c2ccccc2)CC1 (centres undefined),412,2.5% (inactive),10.8% (inactive),97.1,32.4% (inactive),117,-0.403 (inactive),-2.6e-05 (inactive),0.00589 (inactive),13.8% (inactive),27.4% (inactive),–
COC(=O)CN(Cc1ccco1)S(=O)(=O)c1ccccc1,554,-13.3% (inactive),-8.4% (inactive),111,-9.7% (inactive),112,-0.351 (inactive),-5.1e-05 (inactive),0.00494 (inactive),7.73% (inactive),6.21% (inactive),inactive
CCOC(=O)Cc1csc(NC(=O)CSc2nnc(-c3ccncc3)n2Cc2ccco2)n1,516,-12.9% (inactive),14.5% (inactive),97.6,-61.4% (inactive),122,-0.595 (inactive),-6.1e-05 (inactive),0.0058 (inactive),10.4% (inactive),10.6% (inactive),–
Cc1ccc(S(=O)(=O)C2(C(=O)N3CCCCCC3)CC2)cc1,439,-0.7% (inactive),-0.7% (inactive),102,-46.5% (inactive),122,-0.611 (inactive),4.7e-05 (inactive),0.00663 (inactive),8.56% (inactive),1.57% (inactive),–
CCOC(=O)C1CCN(CC(=O)c2c(C)[nH]c3ccccc23)CC1,669,3.9% (inactive),-5.8% (inactive),99.6,11.6% (inactive),102,-0.421 (inactive),-1.5e-05 (inactive),0.00551 (inactive),-3.58% (inactive),15.2% (inactive),inactive
Cc1cccc(NC(=O)CC2CCC2)c1,362,-4.1% (inactive),3% (inactive),97.1,40.7% (inactive),71.8,-0.435 (inactive),-2.3e-05 (inactive),0.00515 (inactive),3.07% (inactive),-0.215% (inactive),inactive
O=C(Nc1ccc2[nH]c3c(c2c1)CCCC3)c1ccco1,446,-20.5% (inactive),31% (inactive),85.7,78.9% (active),103,-0.288 (inactive),-4.7e-05 (inactive),0.00582 (inactive),-30.4% (inactive),-98.2% (inactive),inactive
CCC(c1nnc(SCC(=O)Nc2ccc(C(=O)Nc3ccccc3OC)cc2)o1)N(C)C (centres undefined),464,2.9% (inactive),-11.7% (inactive),102,-70.6% (inactive),90.3,-0.442 (inactive),-7.1e-06 (inactive),0.00416 (inactive),-5.51% (inactive),98.3% (active),inactive
O=C(O)CCc1ccc(-c2cccs2)n1NC(=O)c1ccccc1Br,338,-5.2% (inactive),2.7% (inactive),94.1,-46.9% (inactive),115,-0.416 (inactive),-5.2e-05 (inactive),0.0044 (inactive),19.5% (inactive),14.2% (inactive),inactive
Cc1cccc(NC(=O)c2cnc3sccn3c2=O)n1,613,-1.9% (inactive),-0.7% (inactive),115,-24.4% (inactive),109,-0.604 (inactive),5e-07 (inactive),0.00666 (inactive),-25.6% (inactive),-61.7% (inactive),–
O=C1NC(c2ccco2)Nc2ccccc21 (centres undefined),694,-50% (inactive),-23.8% (inactive),102,-84.8% (inactive),107,-0.344 (inactive),1.4e-05 (inactive),0.00562 (inactive),-17.2% (inactive),99.3% (active),–
CCOCCCN(Cc1cc2cc(C)cc(C)c2[nH]c1=O)C(=O)N(CC)CC,320,4.5% (inactive),2.5% (inactive),92.2,-15.3% (inactive),106,-0.423 (inactive),-3.6e-05 (inactive),0.00543 (inactive),-10.7% (inactive),-6.77% (inactive),inactive
